Source: ChEMBL document CHEMBL4387720, “Lead generation of 1,2-dithiolanes as exon 19 and exon 21 mutant EGFR tyrosine kinase inhibitors” (Bioorg Med Chem Lett, 2019)
One block for each compound: values may come before it.

How the values were obtained:
[1] = molecular target: T1, Epidermal growth factor receptor (Homo sapiens, UniProt P00533, L858R)
[2] = molecular target: Epidermal growth factor receptor (Homo sapiens, UniProt P00533, E746-A750DEL); experiment: Binding affinity to human partial length EGFR E746-A750 deletion mutant expressed in bacterial expression system by KinomeScan assay
Outline: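 Competition binding against an immobilized active-site-directed ligand. Bound kinase is quantified by qPCR of its DNA tag. Kd values come from duplicate 11-point dose-response curves.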

Homo sapiens = organism: Homo sapiens; experiment: Selectivity ratio, ratio of IC50 for probe binding to HER2 (unknown origin) to IC50 for probe binding to EGFR L858R mutant (unknown origin)
Outline: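 Ratio of two IC50 values measured in the rabbit reticulocyte lysate competition binding assay: HER2 and EGFR L858R. Each IC50 comes from displacement of an active-site-dependent probe, read by luminescence, with a ten-point dose-response. Each IC50 is the average of triplicate experiments.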

[3] = molecular target: Receptor tyrosine-protein kinase erbB-2 (Homo sapiens, UniProt P04626); experiment: Inhibition of probe binding to HER2 (unknown origin) using rabbit reticulate lysate system after 1 hr by luminescence assay
Outline: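 Homogeneous competition binding in rabbit reticulocyte lysate with kinase expressed in the lysate. IC50 taken from a ten-point dose-response curve; value is the average of triplicate experiments.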

[4] = molecular target: Epidermal growth factor receptor (Homo sapiens, UniProt P00533); experiment: Inhibition of probe binding to wild type EGFR (unknown origin) using rabbit reticulate lysate system after 1 hr by luminescence assay
[5] = Half life in rat S9 fraction; format: ADME, subcellular
[6] = molecular target: T1, Epidermal growth factor receptor; experiment: Binding affinity to human partial length EGFR L858R mutant (R669 to V1011 residues) expressed in bacterial expression system by kinomescan assay
Outline: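 Competition binding against an immobilized active-site-directed ligand; bound kinase quantified by qPCR of its DNA tag. Kd taken from duplicate 11-point dose-response curves.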

[7] = molecular target: T1, Epidermal growth factor receptor; experiment: Binding affinity to human partial length EGFR L858R mutant (R669 to V1011 residues) expressed in bacterial expression system under full equilibrating condition by scanKINETIC assay
Outline: (§1)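 Binding kinetics are read from Kd values measured under four dose-response arms. Arm A is full equilibration. Arm B is equilibrate, then 3-fold dilution, then equilibrate. Arm C is partial equilibration. Arm D is predilution followed by full equilibration. Comparing the arms assesses reversibility of binding.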

[8] = molecular target: T1, Epidermal growth factor receptor; experiment: Binding affinity to human partial length EGFR L858R mutant (R669 to V1011 residues) expressed in bacterial expression system under partial equilibration condition by scanKINETIC assay
Outline: as §1

[9] = molecular target: T1, Epidermal growth factor receptor; experiment: Binding affinity to human partial length EGFR L858R mutant (R669 to V1011 residues) expressed in bacterial expression system under equilibrate/3-fold dilution/eqiulibrate condition by scanKINETIC assay
Outline: as §1

[10] = molecular target: T1, Epidermal growth factor receptor; experiment: Binding affinity to human partial length EGFR L858R mutant (R669 to V1011 residues) expressed in bacterial expression system under predilution/full equilibration condition by scanKINETIC assay
Outline: as §1

[11] = Half life in human S9 fraction; format: ADME, subcellular
NCI-H322M [12] = experiment: Therapeutic index, ratio of LC50 for human NCI-H322M cells to GI50 for human NCI-H322M cells; format: functional
Outline: (§2)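 NCI-60 panel screen using five-dose response curves, each value an average of 2 experiments. […] The therapeutic index is calculated as LC50/GI50 for the same cell line.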

MOLT-4 [13] = experiment: Therapeutic index, ratio of LC50 for human MOLT4 cells to GI50 for human MOLT4 cells; format: functional
Outline: as §2

MOLT-4 [14] = experiment: cells; format: functional; details: Homo sapiens, MOLT-4, 48 h
NCI-H322M [15] = experiment: cells; format: functional; details: Homo sapiens, 48 h
A549 = experiment: cells; format: functional; details: Homo sapiens, A549, 48 h
NCI-H322M [16] = experiment: Cytotoxicity against human NCI-H322M cells assessed as reduction in measured protein incubated for 48 hrs by SRB assay; format: functional; details: read-out: LC50 (the source's name)
Outline: (§3)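 Tested in the NCI-60 panel with a five-dose response curve, each value the mean of 2 experiments.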

NCI-H460 = experiment: cells; format: functional; details: Homo sapiens, NCI-H460, 48 h
CCRF-CEM [17] = experiment: Cytotoxicity against human CCRF-CEM cells assessed as reduction in measured protein incubated for 48 hrs by SRB assay; format: functional; details: read-out: LC50 (the source's name)
Outline: as §3

MOLT-4 [18] = experiment: Cytotoxicity against human MOLT4 cells assessed as reduction in measured protein incubated for 48 hrs by SRB assay; format: functional; details: MOLT-4, 48 h, read-out: LC50 (the source's name)
Outline: as §3

CCRF-CEM [19] = experiment: cells; format: functional; details: Homo sapiens, 48 h
CCRF-CEM [20] = experiment: Therapeutic index, ratio of LC50 for human CCRF-CEM cells to GI50 for human CCRF-CEM cells; format: functional
Outline: as §2

Chain of Receptor tyrosine-protein kinase erbB-2 (P04626 whole entry): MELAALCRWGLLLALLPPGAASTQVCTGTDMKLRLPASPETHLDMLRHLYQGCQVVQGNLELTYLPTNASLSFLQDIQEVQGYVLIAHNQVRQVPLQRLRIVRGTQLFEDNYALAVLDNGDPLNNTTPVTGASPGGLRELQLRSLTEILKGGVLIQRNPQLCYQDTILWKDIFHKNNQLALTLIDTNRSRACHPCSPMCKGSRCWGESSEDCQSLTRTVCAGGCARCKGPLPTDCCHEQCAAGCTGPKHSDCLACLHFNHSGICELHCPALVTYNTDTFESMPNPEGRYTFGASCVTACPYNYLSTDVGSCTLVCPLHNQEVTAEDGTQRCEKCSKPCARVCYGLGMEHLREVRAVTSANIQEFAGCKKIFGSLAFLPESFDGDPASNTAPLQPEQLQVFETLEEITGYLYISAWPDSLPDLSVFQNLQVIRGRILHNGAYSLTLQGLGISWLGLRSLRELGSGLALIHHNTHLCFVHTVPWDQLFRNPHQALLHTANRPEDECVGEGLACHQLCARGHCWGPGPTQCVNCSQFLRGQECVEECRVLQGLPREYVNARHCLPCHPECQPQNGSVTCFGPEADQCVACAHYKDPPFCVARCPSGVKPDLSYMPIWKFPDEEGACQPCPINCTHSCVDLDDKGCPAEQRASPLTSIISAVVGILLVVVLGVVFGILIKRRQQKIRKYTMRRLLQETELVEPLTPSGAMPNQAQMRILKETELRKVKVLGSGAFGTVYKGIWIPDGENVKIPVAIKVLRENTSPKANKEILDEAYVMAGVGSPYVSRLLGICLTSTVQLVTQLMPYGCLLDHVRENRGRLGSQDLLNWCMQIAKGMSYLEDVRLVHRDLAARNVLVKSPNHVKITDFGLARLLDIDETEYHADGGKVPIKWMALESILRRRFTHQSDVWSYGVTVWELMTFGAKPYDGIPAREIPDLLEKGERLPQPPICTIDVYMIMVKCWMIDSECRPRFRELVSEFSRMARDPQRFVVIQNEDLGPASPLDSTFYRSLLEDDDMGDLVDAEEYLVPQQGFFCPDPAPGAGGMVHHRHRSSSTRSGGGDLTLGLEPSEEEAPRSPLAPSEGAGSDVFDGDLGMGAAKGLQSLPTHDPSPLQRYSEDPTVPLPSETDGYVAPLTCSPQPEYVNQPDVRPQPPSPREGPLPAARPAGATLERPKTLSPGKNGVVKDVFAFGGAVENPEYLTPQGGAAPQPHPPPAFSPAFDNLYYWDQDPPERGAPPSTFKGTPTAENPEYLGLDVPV
T1 sequence (P00533 25-1210 L858R limits assumed): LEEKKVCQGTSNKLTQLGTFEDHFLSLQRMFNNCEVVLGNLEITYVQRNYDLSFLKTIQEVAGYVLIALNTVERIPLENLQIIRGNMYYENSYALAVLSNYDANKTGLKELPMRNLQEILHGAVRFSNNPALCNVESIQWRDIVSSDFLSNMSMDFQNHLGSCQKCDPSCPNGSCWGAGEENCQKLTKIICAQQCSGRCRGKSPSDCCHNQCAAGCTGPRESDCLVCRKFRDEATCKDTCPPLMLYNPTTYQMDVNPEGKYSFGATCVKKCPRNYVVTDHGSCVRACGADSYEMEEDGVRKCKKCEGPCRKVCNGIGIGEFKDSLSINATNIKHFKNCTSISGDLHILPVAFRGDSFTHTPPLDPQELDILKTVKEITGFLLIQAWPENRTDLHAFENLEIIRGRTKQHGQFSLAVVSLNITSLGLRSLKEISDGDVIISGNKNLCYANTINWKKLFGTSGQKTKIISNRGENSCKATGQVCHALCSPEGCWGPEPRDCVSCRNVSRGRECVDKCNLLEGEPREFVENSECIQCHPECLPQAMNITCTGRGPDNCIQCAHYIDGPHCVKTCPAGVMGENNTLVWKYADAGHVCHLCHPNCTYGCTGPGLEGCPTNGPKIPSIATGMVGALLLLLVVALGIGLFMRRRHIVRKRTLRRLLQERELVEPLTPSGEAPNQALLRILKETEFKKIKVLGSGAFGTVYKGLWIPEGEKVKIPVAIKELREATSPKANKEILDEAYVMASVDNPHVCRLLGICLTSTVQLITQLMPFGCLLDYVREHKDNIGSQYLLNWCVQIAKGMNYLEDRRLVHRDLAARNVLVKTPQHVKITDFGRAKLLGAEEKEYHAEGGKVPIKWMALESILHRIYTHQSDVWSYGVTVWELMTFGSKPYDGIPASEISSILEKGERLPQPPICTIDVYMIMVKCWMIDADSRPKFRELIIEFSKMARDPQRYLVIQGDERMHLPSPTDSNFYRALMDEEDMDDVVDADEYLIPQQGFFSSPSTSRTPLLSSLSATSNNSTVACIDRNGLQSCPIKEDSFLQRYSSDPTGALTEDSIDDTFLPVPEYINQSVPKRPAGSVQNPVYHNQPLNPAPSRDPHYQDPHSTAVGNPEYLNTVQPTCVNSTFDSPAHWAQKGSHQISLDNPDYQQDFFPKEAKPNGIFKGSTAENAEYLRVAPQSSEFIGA
Chain of Epidermal growth factor receptor (Homo sapiens, UniProt P00533) (P00533 whole entry): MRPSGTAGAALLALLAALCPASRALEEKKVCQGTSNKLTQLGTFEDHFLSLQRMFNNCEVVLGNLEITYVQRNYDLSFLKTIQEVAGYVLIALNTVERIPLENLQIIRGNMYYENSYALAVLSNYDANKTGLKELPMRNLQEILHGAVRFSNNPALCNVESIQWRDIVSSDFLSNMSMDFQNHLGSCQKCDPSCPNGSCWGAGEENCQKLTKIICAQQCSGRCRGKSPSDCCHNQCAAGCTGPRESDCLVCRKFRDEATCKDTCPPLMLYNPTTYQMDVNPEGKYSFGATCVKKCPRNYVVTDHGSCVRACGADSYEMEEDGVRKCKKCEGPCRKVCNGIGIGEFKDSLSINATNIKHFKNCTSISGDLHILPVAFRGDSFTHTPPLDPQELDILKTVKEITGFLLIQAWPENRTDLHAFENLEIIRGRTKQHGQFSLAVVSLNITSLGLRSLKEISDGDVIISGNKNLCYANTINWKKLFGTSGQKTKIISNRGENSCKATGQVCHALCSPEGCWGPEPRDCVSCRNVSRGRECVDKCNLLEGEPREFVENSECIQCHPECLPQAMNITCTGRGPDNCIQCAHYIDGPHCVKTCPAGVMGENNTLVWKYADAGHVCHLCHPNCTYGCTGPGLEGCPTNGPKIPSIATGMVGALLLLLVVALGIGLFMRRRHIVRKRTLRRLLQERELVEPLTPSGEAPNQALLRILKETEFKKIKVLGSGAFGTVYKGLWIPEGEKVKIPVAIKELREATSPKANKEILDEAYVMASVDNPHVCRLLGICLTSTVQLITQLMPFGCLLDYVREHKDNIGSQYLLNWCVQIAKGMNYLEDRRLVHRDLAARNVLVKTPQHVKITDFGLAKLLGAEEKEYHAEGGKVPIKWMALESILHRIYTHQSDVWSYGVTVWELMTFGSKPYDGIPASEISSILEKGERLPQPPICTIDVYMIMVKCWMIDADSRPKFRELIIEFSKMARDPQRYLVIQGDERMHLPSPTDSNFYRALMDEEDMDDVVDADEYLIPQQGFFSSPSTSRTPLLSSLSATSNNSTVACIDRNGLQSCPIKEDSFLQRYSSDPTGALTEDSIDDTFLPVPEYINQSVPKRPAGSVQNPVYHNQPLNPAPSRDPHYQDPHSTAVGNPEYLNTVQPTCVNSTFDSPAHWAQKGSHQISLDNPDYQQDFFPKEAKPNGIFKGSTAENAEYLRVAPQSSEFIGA
Chain of Epidermal growth factor receptor (Homo sapiens, UniProt P00533, E746-A750DEL) (P00533 whole entry E746-A750del, looked up): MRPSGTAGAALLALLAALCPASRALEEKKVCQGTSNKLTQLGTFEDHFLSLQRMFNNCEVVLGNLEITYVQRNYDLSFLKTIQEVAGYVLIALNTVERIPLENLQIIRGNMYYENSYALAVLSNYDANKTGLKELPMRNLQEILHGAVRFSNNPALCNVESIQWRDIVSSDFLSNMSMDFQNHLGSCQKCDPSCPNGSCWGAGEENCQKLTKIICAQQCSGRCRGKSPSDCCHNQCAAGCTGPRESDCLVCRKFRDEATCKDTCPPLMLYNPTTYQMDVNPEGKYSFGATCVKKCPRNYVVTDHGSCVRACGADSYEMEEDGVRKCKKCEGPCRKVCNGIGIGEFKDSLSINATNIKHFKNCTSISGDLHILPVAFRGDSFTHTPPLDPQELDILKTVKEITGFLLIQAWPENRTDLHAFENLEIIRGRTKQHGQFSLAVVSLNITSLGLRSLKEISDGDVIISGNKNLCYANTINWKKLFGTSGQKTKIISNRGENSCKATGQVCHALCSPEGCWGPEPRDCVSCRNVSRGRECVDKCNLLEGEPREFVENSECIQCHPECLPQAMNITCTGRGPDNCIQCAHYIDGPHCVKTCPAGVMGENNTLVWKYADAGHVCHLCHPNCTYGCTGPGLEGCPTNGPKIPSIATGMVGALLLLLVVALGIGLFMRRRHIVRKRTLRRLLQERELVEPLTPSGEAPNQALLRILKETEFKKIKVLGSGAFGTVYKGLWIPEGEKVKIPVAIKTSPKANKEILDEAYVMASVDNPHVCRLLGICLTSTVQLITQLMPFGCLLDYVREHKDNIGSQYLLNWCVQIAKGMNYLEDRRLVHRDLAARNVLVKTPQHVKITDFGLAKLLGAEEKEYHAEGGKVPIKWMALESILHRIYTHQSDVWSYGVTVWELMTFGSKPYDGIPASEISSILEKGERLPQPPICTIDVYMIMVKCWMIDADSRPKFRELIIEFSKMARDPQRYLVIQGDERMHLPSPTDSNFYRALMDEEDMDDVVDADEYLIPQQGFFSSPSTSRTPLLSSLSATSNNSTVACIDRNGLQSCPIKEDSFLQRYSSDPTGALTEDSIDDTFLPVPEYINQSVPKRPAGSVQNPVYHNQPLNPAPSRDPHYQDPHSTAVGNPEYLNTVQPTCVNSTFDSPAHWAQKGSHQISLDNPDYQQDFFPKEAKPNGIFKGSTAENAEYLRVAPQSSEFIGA

Structure (SMILES): CCOc1cc2ncc(C#N)c(Nc3ccc(OCc4cccc(F)c4)c(Cl)c3)c2cc1NC(=O)C1CSSC1
- IC50 [1]: 18 nM
- Kd [2]: 110 nM
- Ratio IC50 (Homo sapiens): > 25
- IC50 [3]: 730 nM
- IC50 [4]: 210 nM

Structure (SMILES): CC(C)NCC(O)COc1cccc2ccccc12 (stereo not given) [PROPRANOLOL]
- half-life [5]: 27.5 min

Structure (SMILES): CCOc1cc2ncc(C#N)c(Nc3ccc(OCc4cccc(F)c4)c(Cl)c3)c2cc1NC(=O)CCCCC1CCSS1 (stereo not given)
- IC50 [1]: 33 nM
- Kd [6]: 32 nM
- IC50 [4]: 730 nM

Structure (SMILES): CCOc1cc2ncc(C#N)c(Nc3ccc(F)c(Cl)c3)c2cc1NC(=O)CCCCC1CCSS1 (stereo not given)
- IC50 [1]: 420 nM

Structure (SMILES): CCOc1cc2ncc(C#N)c(Nc3ccc(OCc4cccc(F)c4)c(Cl)c3)c2cc1NC(=O)C(CSC(C)=O)CSC(C)=O
- IC50 [1]: 26.8 nM
- Kd [6]: 16 nM
- Kd [2]: 180 nM
- IC50 [4]: 340 nM

Structure (SMILES): COc1cc2ncnc(Nc3ccc(OCc4cccc(F)c4)c(Cl)c3)c2cc1NC(=O)CC1CCSS1 (stereo not given)
- IC50 [1]: 5.8 nM
- IC50 [4]: 25 nM

Structure (SMILES): CC(=O)SCC(CSC(C)=O)C(=O)Nc1cc2c(Nc3ccc(OCc4cccc(F)c4)c(Cl)c3)c(C#N)cnc2cc1OC[C@H](O)CO
- Kd [7]: 2.1 nM
- Kd [8]: 5.9 nM
- Kd [9]: 58 nM
- Kd [10]: 60 nM

Structure (SMILES): O=c1ccc2ccc(O)cc2o1 [UMBELLIFERONE]
- half-life [11]: 26.6 min

Structure (SMILES): COc1cc2ncnc(Nc3ccc(Oc4ccc(C)nc4)c(C)c3)c2cc1NC(=O)CC1CCSS1 (stereo not given)
- TI (NCI-H322M [12]): >46.7
- TI (MOLT-4 [13]): 16.2
- GI50 (MOLT-4 [14]): 160 nM
- GI50 (NCI-H322M [15]): 1070 nM
- GI50 (A549): 760 nM
- CC50 (NCI-H322M [16]): > 50000 nM
- GI50 (NCI-H460): 110 nM
- CC50 (CCRF-CEM [17]): > 50000 nM
- CC50 (MOLT-4 [18]): > 2600 nM
- GI50 (CCRF-CEM [19]): 220 nM
- TI (CCRF-CEM [20]): >227

Structure (SMILES): N#Cc1cnc2cc(OC[C@@H](O)CO)c(NC(=O)C3CSSC3)cc2c1Nc1ccc(OCc2cccc(F)c2)c(Cl)c1
- Kd [7]: 0.7 nM
- IC50 [1]: 9 nM
- Kd [8]: 1.9 nM
- Kd [9]: 8.4 nM
- Ratio IC50 (Homo sapiens): > 25
- IC50 [3]: 167 nM
- Kd [10]: 16 nM
- IC50 [4]: 125 nM

Structure (SMILES): CCOc1cc2ncc(C#N)c(Nc3ccc(F)c(Cl)c3)c2cc1NC(=O)CC1CCSS1 (stereo not given)
- IC50 [1]: 300 nM

The next lines start with the values.

- IC50 [1]: 413 nM
- Ratio IC50 (Homo sapiens): 1.4
- IC50 [3]: 590 nM
- IC50 [4]: 658 nM
Structure (SMILES): COc1cc2ncnc(Nc3ccc(Oc4ccc(C)nc4)c(C)c3)c2cc1NC(=O)C1CSSC1

- IC50 [1]: > 10000 nM
- IC50 [3]: > 10000 nM
- IC50 [4]: 8630 nM
Structure (SMILES): Cc1ccc(Oc2ccc(Nc3c(C#N)cnc4ccc(NC(=O)CC5CCSS5)cc34)cc2C)cn1 (stereo not given)

- IC50 [1]: 36 nM
- Ratio IC50 (Homo sapiens): > 25
- IC50 [3]: 730 nM
- IC50 [4]: 164 nM
Structure (SMILES): N#Cc1cnc2ccc(NC(=O)CC3CCSS3)cc2c1Nc1ccc(OCc2cccc(F)c2)c(Cl)c1 (stereo not given)

- IC50 [1]: > 10000 nM
- IC50 [4]: > 10000 nM
Structure (SMILES): Cc1ccc(Oc2ccc(Nc3c(C#N)cnc4ccc(NC(=O)C5CSSC5)cc34)cc2C)cn1

- IC50 [1]: 6.5 nM
- IC50 [4]: 76 nM
Structure (SMILES): COc1cc2ncnc(Nc3ccc(OCc4cccc(F)c4)c(Cl)c3)c2cc1NC(=O)C1CSSC1

- IC50 [1]: 199 nM
Structure (SMILES): N#Cc1cnc2ccc(NC(=O)C3CSSC3)cc2c1Nc1ccc(OCc2cccc(F)c2)c(Cl)c1

- IC50 [1]: 219 nM
Structure (SMILES): CCOc1cc2ncc(C#N)c(Nc3ccc(F)c(Cl)c3)c2cc1NC(=O)C1CSSC1

- IC50 [1]: 20 nM
- IC50 [4]: 256 nM
Structure (SMILES): N#Cc1cnc2cc(OC[C@H](O)CO)c(NC(=O)C3CSSC3)cc2c1Nc1ccc(OCc2cccc(F)c2)c(Cl)c1
